Published values of several laboratories.
Each line is one published result; the experiments were not run side by side.
ABCG2: Broad substrate specificity ATP-binding cassette transporter ABCG2 (ABCG2, Homo sapiens, UniProt Q9UNQ0)

| Structure (SMILES) | tested on | test | system | conditions | measurement | value |
| --- | --- | --- | --- | --- | --- | --- |
| C[C@@H]1Cn2ncc(-c3ccc(C(=O)N4CCCc5ccccc54)cc3)c2CN1C(=O)Cc1ccccc1 | ABCG2 |  | dog, MDCK-MDR1 |  | Papp B→A | 16 ×10⁻⁶ cm/s |
| Cc1cc2cc(O)cc(O)c2c(=O)o1 | K562 | cell growth or viability |  |  | IC50 | 19 µM |
| COc1cc(Nc2ncc(F)c(Nc3ccc4c(n3)NC(=O)C(C)(C)O4)n2)cc(OC)c1OC | ABCG2 | transporter uptake, inhibitor |  | cell membranes | Ki | 0.065 µM |
| CCOC(=O)[C@@]12C[C@@H]1[C@@H](n1ccc3c(NC)nc(C#Cc4ccc(Cl)s4)nc31)[C@H](O)[C@@H]2O |  |  | male Sprague-Dawley rat, plasma | oral, 1 mg/kg, 2 h | concentration | 5.92 ng/mL |
| C/C(O)=C(\C#N)C(=O)Nc1ccc(C(F)(F)F)cc1 | ABCG2 |  | Caco-2 | 1 µM, 2 h, pH 7.4 | Papp B→A | 33.4 ×10⁻⁶ cm/s |
| COc1cccc(-c2n[nH]c(SCc3ccccn3)n2)c1OC |  |  | female Sprague-Dawley rat, plasma | oral, 100 mg/kg, 1 h, single dose | concentration | 62200 ng/mL |
| CO[C@@H](C(=O)N1Cc2c(-c3ccc(C(=O)N4CCCc5ccccc54)cc3)cnn2C[C@H]1C(C)C)c1cnn(C)c1 (single isomer, unassigned) | ABCG2 |  | dog, MDCK-MDR1 |  | Papp B→A | 33.7 ×10⁻⁶ cm/s |
| C=CC1(C)CC(OC(=O)CSc2nc3ccccc3s2)C2(C)C(C)CCC3(CCC(=O)C32)C(C)C1O (stereo not shown) | K562 | cell growth or viability |  |  | IC50 | 38.2 µM |
| C[C@H](C(=O)N1Cc2c(-c3ccc(C(=O)N4CCCc5ccccc54)cc3)cnn2C[C@@H]1C)c1ccccc1 | ABCG2 |  | dog, MDCK-MDR1 |  | Papp B→A | 13.4 ×10⁻⁶ cm/s |
| O=C(O)c1cc(Br)c(O)c(Br)c1 | K562 | cell growth or viability |  |  | IC50 | > 432 µM |
| CO[C@H](C(=O)N1Cc2c(-c3ccc(C(=O)N4CCCc5ccccc54)cc3)cnn2C[C@H]1C(C)C)c1ccccc1 (single isomer, unassigned) | ABCG2 |  | dog, MDCK-MDR1 |  | Papp B→A | 8.4 ×10⁻⁶ cm/s |
| COc1ccc2c(=O)n(C)c(-c3ccccc3)nc2c1 |  |  | male Sprague-Dawley rat, spleen | oral, 30 mg/kg, 15 min | concentration | 7.53 ng/mL |
| Cc1noc(C)c1Cn1cc(N2C(=O)CN(Cc3cccc(O)c3)C2=O)cn1 |  |  | male Sprague-Dawley rat, plasma | oral, 100 mg/kg, 12 h | concentration | 11.4 ng/mL |
| Cc1nnc(SCC(=O)Nc2ccc(Br)cc2)nc1O | K562 | cell growth or viability |  |  | IC50 | > 200 µM |
| Cc1n[nH]c(CC(=O)N2Cc3c(-c4ccc(C(=O)N5CCCc6ccccc65)cc4)cnn3C[C@H]2C)n1 | ABCG2 |  | dog, MDCK-MDR1 |  | Papp B→A | 14.1 ×10⁻⁶ cm/s |
| O=C(N/N=C/c1ccc2ccccc2c1)c1ccc(O)c(O)c1 | K562 | cell growth or viability |  |  | IC50 | 28.9 µM |
| CCc1cc(-c2noc(-c3cc(OC)nc(C4CCCC4)c3)n2)cc(C)c1OC[C@@H](O)CO |  |  | Wistar rat, plasma | oral, 1 mg/kg, 3 h, single dose | concentration | 62.7 ng/mL |
| O=C(O)CSc1nnc(Br)n1-c1ccc(C2CC2)c2ccccc12 | ABCG2 | transporter uptake, inhibitor | Caco-2 | 100 µM, 2 h | inhibition | 38% |
| Nc1ccc(S(=O)(=O)NC(=O)/C=C\c2ccccc2Cl)cc1 | K562 | cell growth or viability |  |  | IC50 | > 200 µM |
